Source: ChEMBL document CHEMBL1126070, “Bisquinolines. 1. N,N-bis(7-chloroquinolin-4-yl)alkanediamines with potential against chloroquine-resistant malaria” (J Med Chem, 1992)

Tested on: Plasmodium falciparum
Assay: In vitro activity against Plasmodium falciparum W-2
Type: functional, organism-based
Conditions: not given
Method in brief: (§1)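 Test compounds dissolved in DMSO and serially diluted in culture medium. Erythrocytes at 0.25 to 0.5% parasitemia added in 96-well microdilution plates to a final hematocrit of 1.5%. Activity indexed by inhibition of [3H]hypoxanthine uptake. IC50 derived from this uptake.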

| Structure (SMILES) | IC50 [nM] |
| --- | --- |
| Clc1ccc2c(NCCCCCCCCCCCCNc3ccnc4cc(Cl)ccc34)ccnc2c1 | 31 |
| Clc1ccc2c(NCCCCCCCNc3ccnc4cc(Cl)ccc34)ccnc2c1 | 4.3 |
| Clc1ccc2c(NCCCCCCCCNc3ccnc4cc(Cl)ccc34)ccnc2c1 | 3.1 |
| CC(CCCNc1ccnc2cc(Cl)ccc12)CNc1ccnc2cc(Cl)ccc12 (configuration not stated) | 3 |
| Clc1ccc2c(NCCCCCCNc3ccnc4cc(Cl)ccc34)ccnc2c1 | 23 |
| Clc1ccc2c(NC3CCCCC3Nc3ccnc4cc(Cl)ccc34)ccnc2c1 (configuration not stated) | 1.4 |
| Clc1ccc2c(NCCCCCCCCCNc3ccnc4cc(Cl)ccc34)ccnc2c1 | 2.3 |
| Clc1ccc2c(N3CCN(CCCN4CCN(c5ccnc6cc(Cl)ccc56)CC4)CC3)ccnc2c1 [PIPERAQUINE] | 16 |
| Clc1ccc2c(NCCCCCCCCCCNc3ccnc4cc(Cl)ccc34)ccnc2c1 | 3.4 |
| Clc1ccc2c(NCCCCNc3ccnc4cc(Cl)ccc34)ccnc2c1 | 81 |
| Clc1ccc2c(NCCNc3ccnc4cc(Cl)ccc34)ccnc2c1 | 27 |
| Clc1ccc2c(NCCCNc3ccnc4cc(Cl)ccc34)ccnc2c1 | 83 |
| Clc1ccc2c(NCCCCCNc3ccnc4cc(Cl)ccc34)ccnc2c1 | 3.8 |
| CC(CNc1ccnc2cc(Cl)ccc12)Nc1ccnc2cc(Cl)ccc12 (configuration not stated) | 3.9 |

Tested on: Plasmodium berghei
Assay: In vivo antimalarial activity against Plasmodium berghei infected mice (Mus musculus) at 40 mg/kg
Type: functional
Conditions: not given

| Structure (SMILES) | T-C [days] |
| --- | --- |
| Clc1ccc2c(NCCCCCCCCCCCCNc3ccnc4cc(Cl)ccc34)ccnc2c1 | 0 |
| Clc1ccc2c(NCCCCCCCNc3ccnc4cc(Cl)ccc34)ccnc2c1 | 2.6 |
| Clc1ccc2c(NCCCCCCCCNc3ccnc4cc(Cl)ccc34)ccnc2c1 | -0.2 |
| CC(CCCNc1ccnc2cc(Cl)ccc12)CNc1ccnc2cc(Cl)ccc12 (configuration not stated) | 1.2 |
| Clc1ccc2c(NCCCCCCNc3ccnc4cc(Cl)ccc34)ccnc2c1 | 0.4 |
| Clc1ccc2c(NC3CCCCC3Nc3ccnc4cc(Cl)ccc34)ccnc2c1 (configuration not stated) | 8.5 |
| Clc1ccc2c(NCCCCCCCCCNc3ccnc4cc(Cl)ccc34)ccnc2c1 | 3.1 |
| Clc1ccc2c(NCCCCCCCCCCNc3ccnc4cc(Cl)ccc34)ccnc2c1 | 0.2 |
| Clc1ccc2c(NCCCCNc3ccnc4cc(Cl)ccc34)ccnc2c1 | 0.5 |
| Clc1ccc2c(NCCNc3ccnc4cc(Cl)ccc34)ccnc2c1 | 0 |
| Clc1ccc2c(NCCCNc3ccnc4cc(Cl)ccc34)ccnc2c1 | 0.2 |
| Clc1ccc2c(NCCCCCNc3ccnc4cc(Cl)ccc34)ccnc2c1 | 1 |
| CC(CNc1ccnc2cc(Cl)ccc12)Nc1ccnc2cc(Cl)ccc12 (configuration not stated) | 3.4 |

Tested on: Plasmodium falciparum
Assay: In vitro activity against Plasmodium falciparum D6
Type: functional, organism-based
Conditions: not given
Method in brief: as §1

| Structure (SMILES) | IC50 [nM] |
| --- | --- |
| Clc1ccc2c(NCCCCCCCCCCCCNc3ccnc4cc(Cl)ccc34)ccnc2c1 | 60 |
| Clc1ccc2c(NCCCCCCCNc3ccnc4cc(Cl)ccc34)ccnc2c1 | 1.9 |
| Clc1ccc2c(NCCCCCCCCNc3ccnc4cc(Cl)ccc34)ccnc2c1 | 5.6 |
| CC(CCCNc1ccnc2cc(Cl)ccc12)CNc1ccnc2cc(Cl)ccc12 (configuration not stated) | 2.7 |
| Clc1ccc2c(NCCCCCCNc3ccnc4cc(Cl)ccc34)ccnc2c1 | 21 |
| Clc1ccc2c(NC3CCCCC3Nc3ccnc4cc(Cl)ccc34)ccnc2c1 (configuration not stated) | 1 |
| Clc1ccc2c(NCCCCCCCCCNc3ccnc4cc(Cl)ccc34)ccnc2c1 | 3 |
| Clc1ccc2c(N3CCN(CCCN4CCN(c5ccnc6cc(Cl)ccc56)CC4)CC3)ccnc2c1 [PIPERAQUINE] | 8.3 |
| Clc1ccc2c(NCCCCCCCCCCNc3ccnc4cc(Cl)ccc34)ccnc2c1 | 5.7 |
| Clc1ccc2c(NCCCCNc3ccnc4cc(Cl)ccc34)ccnc2c1 | 390 |
| Clc1ccc2c(NCCNc3ccnc4cc(Cl)ccc34)ccnc2c1 | 17 |
| Clc1ccc2c(NCCCNc3ccnc4cc(Cl)ccc34)ccnc2c1 | 15 |
| Clc1ccc2c(NCCCCCNc3ccnc4cc(Cl)ccc34)ccnc2c1 | 2.5 |
| CC(CNc1ccnc2cc(Cl)ccc12)Nc1ccnc2cc(Cl)ccc12 (configuration not stated) | 3.5 |

Tested on: Plasmodium berghei
Assay: In vivo antimalarial activity against Plasmodium berghei infected mice (Mus musculus) at 320 mg/kg
Conditions: not given

| Structure (SMILES) | T-C [days] |
| --- | --- |
| Clc1ccc2c(NC3CCCCC3Nc3ccnc4cc(Cl)ccc34)ccnc2c1 (configuration not stated) | >60 |

Tested on: not listed separately
Assay: Resistance index was measured as the ratio of IC50 of Plasmodium falciparum W-2 clone / IC50 of P. falciparum D-6 clone
Type: functional
Conditions: not given
Method in brief: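 P. falciparum clones D-6 (mefloquine-resistant) and W-2 (CQ-, pyrimethamine-, sulfadoxine- and quinine-resistant) were tested in parallel. Compounds were dissolved in DMSO and serially diluted in culture medium. Infected erythrocytes at 0.25–0.5% parasitemia were added to a final 1.5% hematocrit. IC50 for each clone came from inhibition of tritiated hypoxanthine uptake, and the index is IC50(W-2)/IC50(D-6).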

| Structure (SMILES) | Resistance index |
| --- | --- |
| Clc1ccc2c(NCCCCCCCCCCCCNc3ccnc4cc(Cl)ccc34)ccnc2c1 | 0.5 |
| Clc1ccc2c(NCCCCCCCNc3ccnc4cc(Cl)ccc34)ccnc2c1 | 2.3 |
| Clc1ccc2c(NCCCCCCCCNc3ccnc4cc(Cl)ccc34)ccnc2c1 | 0.6 |
| CC(CCCNc1ccnc2cc(Cl)ccc12)CNc1ccnc2cc(Cl)ccc12 (configuration not stated) | 1.1 |
| Clc1ccc2c(NCCCCCCNc3ccnc4cc(Cl)ccc34)ccnc2c1 | 1.1 |
| Clc1ccc2c(NC3CCCCC3Nc3ccnc4cc(Cl)ccc34)ccnc2c1 (configuration not stated) | 1.4 |
| Clc1ccc2c(NCCCCCCCCCNc3ccnc4cc(Cl)ccc34)ccnc2c1 | 0.8 |
| Clc1ccc2c(N3CCN(CCCN4CCN(c5ccnc6cc(Cl)ccc56)CC4)CC3)ccnc2c1 [PIPERAQUINE] | 1.9 |
| Clc1ccc2c(NCCCCCCCCCCNc3ccnc4cc(Cl)ccc34)ccnc2c1 | 0.6 |
| Clc1ccc2c(NCCCCNc3ccnc4cc(Cl)ccc34)ccnc2c1 | 0.2 |
| Clc1ccc2c(NCCNc3ccnc4cc(Cl)ccc34)ccnc2c1 | 1.6 |
| Clc1ccc2c(NCCCNc3ccnc4cc(Cl)ccc34)ccnc2c1 | 5.5 |
| Clc1ccc2c(NCCCCCNc3ccnc4cc(Cl)ccc34)ccnc2c1 | 1.5 |
| CC(CNc1ccnc2cc(Cl)ccc12)Nc1ccnc2cc(Cl)ccc12 (configuration not stated) | 1.1 |

Tested on: Plasmodium berghei
Assay: In vivo antimalarial activity against Plasmodium berghei infected mice (Mus musculus) at 640 mg/kg
Type: functional
Conditions: not given

| Structure (SMILES) | T-C [days] |
| --- | --- |
| Clc1ccc2c(NCCCCCCCCCCCCNc3ccnc4cc(Cl)ccc34)ccnc2c1 | 0 |
| CC(CCCNc1ccnc2cc(Cl)ccc12)CNc1ccnc2cc(Cl)ccc12 (configuration not stated) | >60 |
| Clc1ccc2c(NCCCCCCNc3ccnc4cc(Cl)ccc34)ccnc2c1 | >60 |
| CCN(CC)CCCC(C)Nc1ccnc2cc(Cl)ccc12 (configuration not stated) [CHLOROQUINE] | >60 |
| Clc1ccc2c(NCCCCCCCCCCNc3ccnc4cc(Cl)ccc34)ccnc2c1 | 0.6 |
| Clc1ccc2c(NCCCCNc3ccnc4cc(Cl)ccc34)ccnc2c1 | 5.6 |
| Clc1ccc2c(NCCNc3ccnc4cc(Cl)ccc34)ccnc2c1 | 1.4 |
| Clc1ccc2c(NCCCNc3ccnc4cc(Cl)ccc34)ccnc2c1 | 1.2 |
| Clc1ccc2c(NCCCCCNc3ccnc4cc(Cl)ccc34)ccnc2c1 | >60 |
| CC(CNc1ccnc2cc(Cl)ccc12)Nc1ccnc2cc(Cl)ccc12 (configuration not stated) | >60 |

Tested on: Plasmodium berghei
Assay: In vivo antimalarial activity against Plasmodium berghei infected mice (Mus musculus) at 640 mg/kg; C-1
Type: functional, organism-based
Design: dose 640 mg/kg
Conditions: not given

| Structure (SMILES) | T-C |
| --- | --- |
| Clc1ccc2c(NCCCCCCCCNc3ccnc4cc(Cl)ccc34)ccnc2c1 | Curative-1 |

Tested on: Plasmodium berghei
Assay: In vivo antimalarial activity against Plasmodium berghei infected mice (Mus musculus) at 160 mg/kg
Type: functional
Conditions: not given

| Structure (SMILES) | T-C [days] |
| --- | --- |
| Clc1ccc2c(NCCCCCCCCCCCCNc3ccnc4cc(Cl)ccc34)ccnc2c1 | -0.2 |
| Clc1ccc2c(NCCCCCCCNc3ccnc4cc(Cl)ccc34)ccnc2c1 | 7.2 |
| Clc1ccc2c(NCCCCCCCCNc3ccnc4cc(Cl)ccc34)ccnc2c1 | 1 |
| CC(CCCNc1ccnc2cc(Cl)ccc12)CNc1ccnc2cc(Cl)ccc12 (configuration not stated) | 3.6 |
| Clc1ccc2c(NCCCCCCNc3ccnc4cc(Cl)ccc34)ccnc2c1 | 3.9 |
| Clc1ccc2c(NC3CCCCC3Nc3ccnc4cc(Cl)ccc34)ccnc2c1 (configuration not stated) | >60 |
| Clc1ccc2c(NCCCCCCCCCNc3ccnc4cc(Cl)ccc34)ccnc2c1 | 7.4 |
| CCN(CC)CCCC(C)Nc1ccnc2cc(Cl)ccc12 (configuration not stated) [CHLOROQUINE] | >60 |
| Clc1ccc2c(NCCCCCCCCCCNc3ccnc4cc(Cl)ccc34)ccnc2c1 | 0.2 |
| Clc1ccc2c(NCCCCNc3ccnc4cc(Cl)ccc34)ccnc2c1 | 2.3 |
| Clc1ccc2c(NCCNc3ccnc4cc(Cl)ccc34)ccnc2c1 | 0.4 |
| Clc1ccc2c(NCCCNc3ccnc4cc(Cl)ccc34)ccnc2c1 | 0.4 |
| Clc1ccc2c(NCCCCCNc3ccnc4cc(Cl)ccc34)ccnc2c1 | 5.1 |
| CC(CNc1ccnc2cc(Cl)ccc12)Nc1ccnc2cc(Cl)ccc12 (configuration not stated) | 5.7 |

Tested on: Plasmodium berghei
Assay: In vivo antimalarial activity against Plasmodium berghei infected mice (Mus musculus) at 640 mg/kg; Skin lesions at injection site
Type: functional, organism-based
Design: dose 640 mg/kg
Conditions: Skin of body
Method in brief: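 P. berghei (KBG 173) infected male mice, 5 per dose, given a single subcutaneous dose 3 days post-infection. Injection sites examined for skin lesions.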

| Structure (SMILES) | T-C |
| --- | --- |
| Clc1ccc2c(NCCCCCCCCCNc3ccnc4cc(Cl)ccc34)ccnc2c1 | Lesions 15A |
